Results from ChEMBL document CHEMBL3400011, “Canthinone alkaloids are novel protein tyrosine phosphatase 1B inhibitors” (Bioorg Med Chem Lett, 2015).

What was measured:
[1] = biological target: T1, Tyrosine-protein phosphatase non-receptor type 1 (Homo sapiens) (UniProt P18031); experiment: Inhibition of PTP1B (unknown origin) assessed as inhibition rate at 100 uM
T1 sequence (whole entry): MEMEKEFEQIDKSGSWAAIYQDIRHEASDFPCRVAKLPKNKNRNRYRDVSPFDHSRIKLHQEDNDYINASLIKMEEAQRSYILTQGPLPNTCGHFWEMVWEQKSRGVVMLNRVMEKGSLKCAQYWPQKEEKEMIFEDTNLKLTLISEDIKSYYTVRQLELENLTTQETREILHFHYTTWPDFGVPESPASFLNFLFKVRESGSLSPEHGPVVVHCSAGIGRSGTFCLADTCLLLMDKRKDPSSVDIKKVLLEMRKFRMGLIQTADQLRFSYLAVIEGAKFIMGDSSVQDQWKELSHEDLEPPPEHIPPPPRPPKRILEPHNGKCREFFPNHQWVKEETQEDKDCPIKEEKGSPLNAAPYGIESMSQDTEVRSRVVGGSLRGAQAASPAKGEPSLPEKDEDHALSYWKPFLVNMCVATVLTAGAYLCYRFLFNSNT
How it was run: (§1)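 PTP1B enzymatic assay with RK-682 as the positive control. For the single-point screen, compounds were tested at a final 100 µM. For dose–response, inhibition was measured over a range of compound concentrations, and IC50 was obtained by regression analysis.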

[2] = biological target: T1, Tyrosine-protein phosphatase non-receptor type 1 (Homo sapiens); experiment: Inhibition of PTP1B (unknown origin) assessed as inhibition rate at 75 uM
[3] = biological target: T2, Tyrosine-protein phosphatase non-receptor type 1 (Homo sapiens, UniProt P18031); experiment: Inhibition of PTP1B (unknown origin); how it was run: as §1
T2 sequence (P18031 whole entry): T1 sequence (whole entry)

[4] = species on record: Homo sapiens; experiment: Ratio of inhibition rate for PTP1B (unknown origin) at 75 uM to inhibition rate for SHP2 (unknown origin) at 75 uM
[5] = system: HepG2; experiment: Induction of Akt phosphorylation in insulin-stimulated human HepG2 cells assessed as pAkt/Akt ratio at 50 uM after 5 mins by western blotting analysis relative to control; assay type: functional
How it was run: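 HepG2 cells were treated with compound at 50 µM, then stimulated with insulin. pAkt was assessed by western blotting at 0 and 5 min after insulin. DMSO served as the negative control and sodium orthovanadate (200 µM) as the positive control. Values are expressed relative to control.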

[6] = species on record: Homo sapiens; experiment: Ratio of inhibition rate for PTP1B (unknown origin) at 75 uM to inhibition rate for TCPTP (unknown origin) at 75 uM
[7] = species on record: Homo sapiens; experiment: Ratio of inhibition rate for PTP1B (unknown origin) at 75 uM to inhibition rate for VHR (unknown origin) at 75 uM
[8] = biological target: T3, Tyrosine-protein phosphatase non-receptor type 2 (Homo sapiens) (UniProt P17706); experiment: Inhibition of TCPTP (unknown origin) assessed as inhibition rate at 75 uM
T3 sequence (whole entry): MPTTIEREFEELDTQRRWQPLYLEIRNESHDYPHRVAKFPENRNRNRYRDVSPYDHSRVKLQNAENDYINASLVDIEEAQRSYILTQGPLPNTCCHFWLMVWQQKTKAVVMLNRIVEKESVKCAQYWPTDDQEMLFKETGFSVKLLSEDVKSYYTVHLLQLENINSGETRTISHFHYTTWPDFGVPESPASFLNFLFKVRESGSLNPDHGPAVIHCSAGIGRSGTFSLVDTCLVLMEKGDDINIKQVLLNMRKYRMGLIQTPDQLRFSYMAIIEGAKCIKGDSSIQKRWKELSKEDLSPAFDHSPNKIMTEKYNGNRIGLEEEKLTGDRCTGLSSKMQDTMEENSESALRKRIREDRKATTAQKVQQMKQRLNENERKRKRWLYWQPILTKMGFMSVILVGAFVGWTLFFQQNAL

[9] = biological target: T4, Tyrosine-protein phosphatase non-receptor type 11 (Homo sapiens) (UniProt Q06124); experiment: Inhibition of SHP2 (unknown origin) assessed as inhibition rate at 75 uM
T4 sequence (whole entry): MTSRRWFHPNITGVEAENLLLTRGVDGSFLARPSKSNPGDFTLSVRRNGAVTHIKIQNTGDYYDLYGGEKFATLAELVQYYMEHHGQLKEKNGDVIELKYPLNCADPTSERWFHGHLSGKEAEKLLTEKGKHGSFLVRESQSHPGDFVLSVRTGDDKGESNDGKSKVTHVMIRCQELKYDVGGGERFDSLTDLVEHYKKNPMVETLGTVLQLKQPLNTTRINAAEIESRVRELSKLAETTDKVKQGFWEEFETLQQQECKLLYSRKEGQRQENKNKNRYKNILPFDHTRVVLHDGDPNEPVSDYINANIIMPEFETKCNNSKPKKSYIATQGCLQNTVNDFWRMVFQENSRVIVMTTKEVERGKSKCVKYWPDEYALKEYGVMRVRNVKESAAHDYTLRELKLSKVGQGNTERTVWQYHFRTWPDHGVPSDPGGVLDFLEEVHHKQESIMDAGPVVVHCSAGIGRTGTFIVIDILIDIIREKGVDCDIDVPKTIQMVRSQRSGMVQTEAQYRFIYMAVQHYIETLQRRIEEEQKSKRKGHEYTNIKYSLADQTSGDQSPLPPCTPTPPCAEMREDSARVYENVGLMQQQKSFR

[10] = biological target: T2, Tyrosine-protein phosphatase non-receptor type 1; experiment: Non-competitive inhibition of PTP1B (unknown origin) assessed as hydrolysis of para-nitrophenylphosphate by Lineweaver-Burk plot
How it was run: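 Kinetic study of PTP1B varying both compound and p-nitrophenylphosphate substrate concentrations. Mode was read from Lineweaver–Burk plots. Slopes from those plots were replotted against compound concentration (secondary plot), and Ki was calculated from that plot.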

[11] = species on record: Homo sapiens; experiment: Ratio of inhibition rate for PTP1B (unknown origin) at 75 uM to inhibition rate for SHP1 (unknown origin) at 75 uM
[12] = biological target: Tyrosine-protein phosphatase non-receptor type 6 (Homo sapiens) (UniProt P29350); experiment: Inhibition of SHP1 (unknown origin) assessed as inhibition rate at 75 uM
[13] = biological target: Dual specificity protein phosphatase 3 (Homo sapiens) (UniProt P51452); experiment: Inhibition of VHR (unknown origin) assessed as inhibition rate at 75 uM
Chain of Dual specificity protein phosphatase 3 (Homo sapiens) (P51452 whole entry, looked up): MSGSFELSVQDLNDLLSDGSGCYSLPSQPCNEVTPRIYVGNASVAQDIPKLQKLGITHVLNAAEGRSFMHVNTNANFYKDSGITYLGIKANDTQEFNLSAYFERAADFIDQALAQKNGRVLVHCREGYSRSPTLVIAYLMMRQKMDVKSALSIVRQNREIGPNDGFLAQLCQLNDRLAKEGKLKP

Chain of Tyrosine-protein phosphatase non-receptor type 6 (Homo sapiens) (P29350 whole entry): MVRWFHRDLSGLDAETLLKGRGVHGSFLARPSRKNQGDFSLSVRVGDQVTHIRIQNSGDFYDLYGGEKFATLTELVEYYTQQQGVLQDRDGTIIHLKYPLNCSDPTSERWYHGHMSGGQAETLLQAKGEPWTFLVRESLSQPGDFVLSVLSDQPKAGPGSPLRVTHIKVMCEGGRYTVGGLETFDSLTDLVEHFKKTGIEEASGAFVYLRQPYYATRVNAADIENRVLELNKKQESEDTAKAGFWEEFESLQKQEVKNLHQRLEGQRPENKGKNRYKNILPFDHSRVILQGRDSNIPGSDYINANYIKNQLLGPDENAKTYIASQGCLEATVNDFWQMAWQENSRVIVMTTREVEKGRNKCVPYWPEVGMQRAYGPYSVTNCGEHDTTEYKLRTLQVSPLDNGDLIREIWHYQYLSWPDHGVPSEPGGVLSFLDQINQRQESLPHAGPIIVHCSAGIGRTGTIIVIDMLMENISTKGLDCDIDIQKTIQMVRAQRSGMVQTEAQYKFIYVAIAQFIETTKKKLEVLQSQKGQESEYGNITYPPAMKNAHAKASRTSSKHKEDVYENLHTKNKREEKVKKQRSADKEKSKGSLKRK

| Structure (SMILES) | inhibition [1] [%] | other results |
| --- | --- | --- |
| C=Cc1ncc(OC)c2c3ccccc3n(OC)c12 | 33.5 | – |
| COc1c2n(C)ccc3c-2n(c(=O)c1=O)c1ccccc31 | 76.6 | – |
| CCc1nccc2c1[nH]c1ccccc12 | 30.2 | – |
| COC(=O)c1cc2c([nH]c3ccccc32)c(C)n1 | 14.3 | – |
| COc1cnc(C(OC)OC(C)=O)c2[nH]c3ccccc3c12 (configuration not stated) | 11.6 | – |
| COc1cnc(C(=O)CC(CO)c2ncc(OC)c3c2[nH]c2ccccc23)c2[nH]c3ccccc3c12 (configuration not stated) | 33 | – |
| COc1c(OC(C)=O)c(=O)n2c3ccccc3c3cc(OC(C)=O)nc1c32 | 41.7 | – |
| Cc1nccc2c1[nH]c1ccccc12 | 7.7 | – |
| Cc1nc(C(=O)O)cc2c1[nH]c1ccccc12 | 18.2 | – |
| CC(=O)c1nccc2c1[nH]c1ccccc12 | 25.1 | – |
| OCc1nccc2c1[nH]c1ccccc12 | 17 | – |
| CC(C)C1NC(C(=O)O)Cc2c1[nH]c1ccccc21 (configuration not stated) | 11.3 | – |
| COC(=O)/C=C/C(=O)c1ncc(OC)c2c1[nH]c1c(OC)cccc12 | 21 | – |
| Cn1c(=O)cc2c3ccccc3n3c(=O)ccc1c23 | 33.6 | – |
| Cc1c2[nH]c3ccccc3c2cc[n+]1[O-] | -3 | – |
| COC(=O)C1Cc2c([nH]c3ccccc23)CN1 (configuration not stated) | 21.3 | – |
| COc1c(OC)c2nc(O)cc3c4ccccc4n(c1=O)c23 | 81.9 | – |
| CCCC1NC(C(=O)OC)Cc2c1[nH]c1ccccc21 (configuration not stated) | 7.9 | – |
| COc1c(O)c(=O)n2c3ccccc3c3ccnc1c32 | 42.8 | – |
| COc1c(O)c2nccc3c4cc(O)ccc4n(c1=O)c23 | 30.5 | – |
| COc1cc2nccc3c4ccccc4n(c1=O)c23 [5-METHOXYCANTHINONE] | – | inhibition [2]: 91%; IC50 [3]: 20.3 µM; Ratio [4]: 5; pAkt/Akt ratio [5]: 1.3; Ratio [6]: 1.9; Ratio [7]: 3.3; inhibition [8]: 48.4%; inhibition [9]: 18.3%; Ki [10]: 10.3 µM; Ratio [11]: 4; inhibition [12]: 22.8%; inhibition [13]: 27.5% |
| COCc1c2[nH]c3ccccc3c2cc[n+]1[O-] | 59 | – |
| CCc1nc(C(=O)OC)cc2c1[nH]c1ccccc12 | 21.2 | – |
| O=C(O)c1nccc2c1[nH]c1ccccc12 | 28.5 | – |

| Structure (SMILES) | inhibition [1] [%] | other results |
| --- | --- | --- |
| COC(=O)c1cc2c(cn1)[nH]c1ccccc12 | 23 | – |
| CCCCn1ccc2c3n(c(=O)c(=O)cc1-3)c1ccccc21 | 42 | – |
| Cc1c2n(C)ccc3c-2n(c(=O)c1=O)c1ccccc31 | – | inhibition [2]: 92.1%; IC50 [3]: 24.7 µM; Ratio [4]: 3.8; Ratio [6]: 1.9; Ratio [7]: 3.5; inhibition [8]: 49.7%; inhibition [9]: 23.3%; Ki [10]: 19.9 µM; Ratio [11]: 3.8; inhibition [12]: 24.4%; inhibition [13]: 26.5% |
| COc1c(OC)c2nccc3c4ccccc4n(c1=O)c23 | 26.5 | – |
| COc1cnc(C(C)=O)c2[nH]c3ccccc3c12 | 21.6 | – |
| CCCCn1ccc2c3n(c(=O)c(=O)c(OC)c1-3)c1ccccc21 | 11.7 | – |
| COc1cnc2ccc(=O)n3c4ccccc4c1c23 | 23.7 | – |
| COc1cccc2c1[nH]c1c(C(=O)CCC(=O)c3ncc(OC)c4c3[nH]c3c(OC)cccc34)ncc(OC)c12 | 43.8 | – |
| COCc1nccc2c1[nH]c1ccccc12 | 27.4 | – |
| COc1cnc(CCn2ccc3c4n(c(=O)c(=O)cc2-4)c2ccccc32)c2c1c1ccccc1n2OC | 43.9 | – |
| COc1cccc2c1[nH]c1c(CCC(OC)C(=O)c3nccc4c3[nH]c3ccccc34)ncc(OC)c12 (configuration not stated) | 44.1 | – |
| CCC1NC(C(=O)O)Cc2c1[nH]c1ccccc21 (configuration not stated) | 20.8 | – |
| O=C(O)CCc1nccc2c1[nH]c1ccccc12 | 39.3 | – |
| COc1cccc2c1[nH]c1c(CCn3ccc4c5n(c(=O)c(=O)cc3-5)c3ccccc43)ncc(OC)c12 | 48.5 | – |
| COc1c(OC)c2c3c(cc(=O)n2C)c2ccccc2n3c1=O | 34.4 | – |
| COc1ccc2c3ccnc4ccc(=O)n(c2c1)c43 | 34.9 | – |
| CCc1ncc(OC)c2c1[nH]c1ccccc12 | 16.1 | – |
| NC(=O)c1nccc2c1[nH]c1ccccc12 | 20.3 | – |
| O=Cc1nccc2c1[nH]c1ccccc12 | 9.8 | – |
| COCCc1ncc(OC)c2c1[nH]c1c(OC)cccc12 | 28.6 | – |
| CCn1ccc2c3n(c(=O)c(=O)c(OC)c1-3)c1ccccc21 | 43.6 | – |
| CCn1ccc2c3n(c(=O)c(=O)cc1-3)c1cc(OC)ccc21 | 59.4 | – |
| O=C(O)C1Cc2c([nH]c3ccccc23)CN1 (configuration not stated) | 26 | – |
| CCn1ccc2c3n(c(=O)c(=O)cc1-3)c1ccccc21 | 63.4 | – |

| Structure (SMILES) | inhibition [1] [%] | other results |
| --- | --- | --- |
| COc1c(OC)c2c3c(cc[n+]2[O-])c2ccccc2n3c1=O | 14.8 | – |
| Oc1nccc2c1[nH]c1ccccc12 | 8.5 | – |
| O=c1ccc2nccc3c4c(O)cccc4n1c23 | 50.6 | – |
| COC(=O)c1nccc2c1[nH]c1ccccc12 | 2.9 | – |
| CCC1NC(C(=O)c2ccccc2)Cc2c1[nH]c1ccccc21 (configuration not stated) | 4.7 | – |
| O=c1ccc2c3c(cc[n+]2[O-])c2ccccc2n13 | 50.9 | – |
| C=Cc1ncc(OC)c2c1[nH]c1c(OC)cccc12 | 40.3 | – |
| C(=C\c1nccc2c1[nH]c1ccccc12)/c1ccccc1 | 15 | – |
| COc1cnc(C(O)CO)c2[nH]c3ccccc3c12 (configuration not stated) | 10.5 | – |
| COn1c(=O)cc2c3ccccc3n3c(=O)ccc1c23 | 31.2 | – |
| CCc1c2[nH]c3ccccc3c2cc[n+]1[O-] | 4.3 | – |
| CCCC1NC(C(=O)O)Cc2c1[nH]c1ccccc21 (configuration not stated) | 46.9 | – |
| COc1c(OC(C)=O)c(=O)n2c3ccccc3c3ccnc1c32 | 68.8 | – |
| CCOC(=O)c1nccc2c1[nH]c1ccccc12 | 26.9 | – |
| O=c1c(O)cc2nccc3c4ccccc4n1c23 | 84.7 | – |
| O=C1NC(=O)c2[nH]c3ccccc3c2C1=O | 80.7 | – |
| CC1NC(C(=O)O)Cc2c1[nH]c1ccccc21 (configuration not stated) | 21.3 | – |
| CCc1ncc(OC)c2c1[nH]c1c(O)cccc12 | 27.1 | – |
| COc1c(O)c(=O)n2c3ccccc3c3cc(=O)n(C)c1c32 | 26.3 | – |
| O=c1c(CO)cc2nccc3c4ccccc4n1c23 | 33.8 | – |
| COc1c(O)c2nccc3c4ccccc4n(c1=O)c23 | 55.9 | – |
| O=c1ccc2nccc3c4ccccc4n1c23 | 15.3 | – |
| O=C(O)c1cc2c([nH]c3ccccc32)c(-c2cccc3c2OCO3)n1 | 19.8 | – |
